Measurements collected from several papers.
Protocols differ between the studies behind these lines.
Target: Ephrin type-A receptor 5 (EPHA5, Homo sapiens, UniProt P54756)

| Structure (SMILES) | effect on | mode | technique | concentration | endpoint | result |
| --- | --- | --- | --- | --- | --- | --- |
| Cc1ccc(Nc2nccc(N(C)c3ccc4c(C)n(C)nc4c3)n2)cc1S(N)(=O)=O | enzyme activity | inhibitor |  | 10 µM | inhibition | 70% |
| C=CC(=O)Nc1cc(Nc2nccc(Nc3cc(Cl)c(F)cc3C(C)(C)O)n2)c(OC)cc1N1CC[C@@H](N(C)C)C1 | enzyme activity | inhibitor |  | 1 µM | inhibition | 17% |
| CN1CC(Oc2cnc(C#N)cc2-c2ccn3nc(NC(=O)C4CC4)cc3c2)C1 | enzyme activity | inhibitor |  | 1 µM | inhibition | 10% |
| CNCc1ccccc1-c1csc([C@H](C)Nc2nc(C)nc3cc(OC)c(OC)cc23)c1 | cell-free assay |  | competition with immobilised ligand | 1 µM | remaining binding | 100% |
| O=C(Nc1cnn(-c2csc(C(=O)NC3COC3)c2)c1)Nc1ccccc1Cl | enzyme activity | inhibitor |  | 5 µM | remaining activity | 96.9% |
| O=C(Nc1ccc(Oc2ccc(F)cc2)cc1)N1CCc2ncccc2[C@H]1c1ccc(F)cc1 | cell-free assay |  | competition with immobilised ligand | 1 µM | remaining binding | 100% |
| CC(C)(C)c1nc2c(s1)c1nc(N)ncc1c1ccc(NS(=O)(=O)c3c(F)cccc3F)c(F)c12 | enzyme activity | inhibitor | radiometric | 1 µM | remaining activity | 109% |
| COc1cc(-c2cc(-c3ccc(N4CCNCC4)cc3)cnc2C)cc(OC)c1OC | enzyme activity | inhibitor |  | 1 µM | inhibition | 4% |
| C#Cc1cccc(Nc2ncnc3cc(OCCOC)c(OCCOC)cc23)c1 | cell-free assay |  |  | 0.5 µM | remaining signal | 99.1% |
| N#CC1(c2ccccn2)CCN(Cc2cc(C(=O)N3CCCC3)c(=O)n3ccccc23)CC1 | cell-free assay |  | competition with immobilised ligand | 1 µM | remaining binding | 100% |
| Cc1sc(C(=O)NC2COC2)cc1-n1cc(NC(=O)Nc2c(F)cccc2Cl)cn1 | enzyme activity | inhibitor |  | 10 µM | remaining activity | 106% |
| CCc1ccccc1C(=O)Nc1n[nH]c2c(C)c(F)c(C3C(C#N)=C(C)N(C)C(C)=C3C#N)cc12 | cell-free assay |  | competition with immobilised ligand | 1 µM | remaining binding | 87% |
| CNC(=O)c1cc(Oc2ccc(NC(=O)Nc3ccc(Cl)c(C(F)(F)F)c3)cc2)ccn1 | enzyme activity | inhibitor |  | 0.3 µM | inhibition | 32% |
| O=C1Nc2ccc(Cl)cc2C1=Cc1cc(Cl)c(O)c(Cl)c1 | cell-free assay |  |  | 0.5 µM | remaining signal | 99.4% |
| CCN(CC)CCNC(=O)c1c(C)[nH]c(/C=C2\C(=O)Nc3ccc(F)cc32)c1C | enzyme activity | inhibitor |  | 10 µM | inhibition | 58% |
| Cc1cc(NC(=O)c2cccc3cc(-c4cccc5[nH]nc(N)c45)ccc23)ccc1F | enzyme activity | inhibitor |  | 0.1 µM | activity vs control | 99% |
| C[C@H](NC(=O)c1cnc2n1[C@](C)(Cc1ccc(C#N)cc1)C(=O)N2c1cc(Cl)c(F)c(Cl)c1)C(=O)NC1(c2ccccn2)CC1 | cell-free assay |  | competition with immobilised ligand | 1 µM | remaining binding | 100% |
| CC(C)c1ccc(NC(=O)c2cccs2)c(-c2nc3ccccc3[nH]c2=O)c1 | enzyme activity | inhibitor |  | 1 µM | activity vs control | 112% |
| Cc1ccc(NC(=O)c2ccc(C)c(C(F)(F)F)c2)cc1C#Cc1nn(C2CCC(O)CC2)c2ncnc(N)c12 (stereo not shown) | cell-free assay |  |  | 10 µM | remaining signal | -1% |
| Cc1cc(-n2nc(Cc3cc(F)cc(C(F)(F)F)c3)nc2C)ccc1C(N)=O | cell-free assay |  | competition with immobilised ligand | 1 µM | remaining binding | 100% |
| O=C1NC(=O)c2cc(Nc3ccc(F)cc3)c(Nc3ccc(F)cc3)cc21 | cell-free assay |  |  | 0.5 µM | remaining signal | 95.4% |
| Cn1cc(Cl)c2c(Oc3c(F)cc(Nc4cc(Cl)nc(N)n4)cc3F)ccnc21 | cell-free assay |  | competition with immobilised ligand | 0.1 µM | remaining binding | 100% |
| CNC(=O)c1cc2c(Oc3ccc(NC(=O)C4(C(=O)Nc5ccc(F)cc5)CC4)cc3)ccnc2cc1OC | enzyme activity | inhibitor | radiometric | 1 µM | inhibition | 96% |
| CS(=O)(=O)NCC[C@H](NC(=O)c1cncc2c1cnn2-c1ccc(F)cc1)c1ccnc(S(C)(=O)=O)c1 | cell-free assay |  | competition with immobilised ligand | 1 µM | remaining binding | 100% |
| COc1cc2ncnc(Nc3ccc(Oc4ccccc4)cc3C)c2cc1OC | enzyme activity | inhibitor |  | 1 µM | inhibition | 5% |
